Bioassay records: PubChem, several laboratories
Compounds with a hit are over-represented: about 2.7% of the library has one in this group of screens.
PG9 binder – binders of HIV-1 gp120 antibody PG9, primary screen, biochemical, TR-FRET. HIV-1 gp120 / PG9 antibody interaction. TR-FRET gp120-PG9 antibody binding. inhibition, % at 6.7 µM. 360,000 compounds, 0.43% hits. AID 624416, 2012; in the data active means inhibition above about 8.5%
NR2E3 ag-1 – NR2E3 agonists in two-hybrid cells, primary screen, cell-based, luminescence, CHO-S, Gal4-NCOR/VP16-NR2E3; 360,000 compounds, 0.35% hits; luciferase; inhibition of corepressor binding, % at 3.98 µM;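 active means inhibition above the mean of all tested compounds plus 3 SD, cut at about 70% in these data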;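 further: 0% = DMSO with NR2E3 transfected cells and 100% = cells lacking NR2E3 construct; higher means lower luciferase signal from less NR2E3 corepressor binding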
MC4R antagonist – MC4R antagonists of cAMP signaling, primary screen, cell-based, TR-FRET, antagonist arm of biased-ligand search; AID 540295, 2011; 360,000 compounds, 0.48% hits; MC4R-expressing cells, MTII-stimulated cAMP, LANCE TR-FRET; inhibition, % at 6.5 µM; Melanocortin receptor 4 (Homo sapiens), P32245;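 active means inhibition above its plate's cutoff, the mean of tested wells on that plate plus 3 SD, cut at about 29% in these data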;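 further: 0% = Melanotan II alone and 100% = Melanotan II plus saturating MCL0020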
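Material: U2OS-MC4R stable cell line | Reagent: Melanotan II challenge after compound preincubation | Doses: One concentration, 6.5 µM nominal | Incubation: 30-min compound preincubation, 1-h Melanotan II challenge, 1-h detection, room temperature | Signal: TR-FRET cAMP assay | Replicates: One well per compound, no replicates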
NR2E3 ag-2 – inhibitors of NR2E3-RetCOR corepressor binding, primary screen, NR2E3 agonist project, biochemical, TR-FRET, GST-NR2E3, biotin-RetCOR; Photoreceptor-specific nuclear receptor (Homo sapiens), Q9Y5X4; 320,000 compounds, 0.12% hits; 1536-well; inhibition of corepressor binding, % at 4.78 µM; AID 2300, 2010;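 active means percent inhibition above the cutoff of mean plus 3 SD of all tested compounds, set per screening campaign, cut at about 20% in these data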;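 further: 0% = DMSO wells and 100% = biotin wells as full block of FRET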
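Assay system: NR2E3–RetCOR corepressor complex. Quantity: 1.35 nM GST-NR2E3. Buffer or medium: pH 7.5 Tris-based buffer. Reagent: biotinylated RetCOR corepressor at 7 nM final. Schedule: 5 h at 4 °C. Detection: TR-FRET, emission read at 617 and 671 nm. Replicates: one well per compound, singlicate testing.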
NR1D1 modulator – modulators of Rev-erb alpha DNA binding, primary screen, biochemical, FITC-DNA, fluorescence polarization, uHTS | Nuclear receptor subfamily 1 group D member 1 (Homo sapiens), P20393 | Rev-erbα–FITC-DNA binding, 90 min | activity, % at 10 µM | 370,000 compounds, 0.79% hits;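 active means activity above about 14%, limit read from the data; passing the limit was not always enough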;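 further: 0% = DMSO wells with 35 nM protein and 100% = DMSO wells with 750 nM protein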
Target sequence (P20393 whole entry, looked up): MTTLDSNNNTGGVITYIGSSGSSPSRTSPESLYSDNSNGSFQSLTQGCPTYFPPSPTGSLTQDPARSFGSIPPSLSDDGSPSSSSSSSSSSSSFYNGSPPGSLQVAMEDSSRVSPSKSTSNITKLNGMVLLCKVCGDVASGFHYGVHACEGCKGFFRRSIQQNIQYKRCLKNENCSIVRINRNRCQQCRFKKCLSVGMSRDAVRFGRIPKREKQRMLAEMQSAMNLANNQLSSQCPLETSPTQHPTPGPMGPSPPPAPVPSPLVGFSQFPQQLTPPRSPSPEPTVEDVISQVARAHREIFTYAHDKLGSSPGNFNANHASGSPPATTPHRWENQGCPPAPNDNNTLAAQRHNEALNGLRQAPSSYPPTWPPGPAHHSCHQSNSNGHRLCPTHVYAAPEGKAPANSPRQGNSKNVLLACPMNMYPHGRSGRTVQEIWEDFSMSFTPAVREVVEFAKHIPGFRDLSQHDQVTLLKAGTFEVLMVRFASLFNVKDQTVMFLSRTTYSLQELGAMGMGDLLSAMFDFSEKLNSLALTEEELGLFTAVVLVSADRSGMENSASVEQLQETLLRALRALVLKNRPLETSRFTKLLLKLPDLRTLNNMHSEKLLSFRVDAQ
MC4R ag barr – MC4R agonists recruiting beta-arrestin, primary screen, cell-based, luminescence, agonist arm of biased-ligand search; Melanocortin receptor 4 (Homo sapiens), P32245; U2OS MC4R beta-arrestin complementation; percent of melanotan II response, DMSO zero; activation, % at 8.9 µM; 360,000 compounds, 0.98% hits;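 active means activation above a per-plate cutoff, the mean activation of sample wells on that plate plus 3 SD, cut at about 8% in these data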
PG9 bind confirm – binders of anti-gp120 antibody PG9, confirmation, biochemical, TR-FRET; TR-FRET PG9 antibody binding; shares compounds with PG9 binder; 1,500 compounds, 90% hits; inhibition, % at 6.7 µM; in the data active means inhibition above about 9%
PGV04 counter – binders of control antibody PGV04, counter-screen for PG9 antibody binder project, biochemical, TR-FRET, distinct HIV envelope site. shares compounds with PG9 binder. TR-FRET PGV04 antibody-gp120 binding. inhibition, % at 6.7 µM. 1,500 compounds, 95% hits. AID 651604, 2012; in the data active means inhibition above about 9.5%
Rev-erbA confirm – modulators of Rev-erb alpha DNA binding, confirmation, biochemical, FITC-DNA, fluorescence polarization, single point; 3,000 compounds, 61% hits; 90 min; shares compounds with NR1D1 modulator; activation, % at 25 µM;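 active means activation at or above a set limit, or at least 3 SD above the negative control mean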;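 further: 0% = 35 nM protein with DMSO and 100% = 750 nM protein high control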
RORg counter – modulation of RORgamma DNA binding, dose response, counter-screen for Rev-erb alpha modulator project, biochemical, fluorescence polarization, FITC-DNA; shares compounds with NR1D1 modulator; purified RORgamma protein-FITC-DNA binding; IC50, µM; 910 compounds, 8% hits;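 active means Compounds whose fitted half-maximal concentration for disrupting protein-DNA binding is below 10 micromolar; the record names Rev-erb in its text, so the target is in doubt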
* marks the source's active call; other numbers are inactive results.

For O=S(=O)(c1ccc(N2CCCC2)nc1)N1CCCC1 the results were PG9 binder 0.3, NR2E3 ag-1 -20.2, MC4R antagonist 15.2, NR2E3 ag-2 2.8, NR1D1 modulator 0.5 and MC4R ag barr -0.6.
O=C(Cn1nnc(-c2ccccc2NC(=O)c2ccccc2F)n1)NC1CCCC1 was read as PG9 binder 12.4*, NR2E3 ag-1 -16.9, MC4R antagonist 2.5, NR2E3 ag-2 -0.7, NR1D1 modulator 22.6*, MC4R ag barr 1.1, PG9 bind confirm 39.8*, PGV04 counter 42.6* and Rev-erbA confirm 26.5*.
Screening Cc1c(C)n(CCc2ccccc2)c2ncnc(NCCCO)c12 returned PG9 binder -1.6, NR2E3 ag-1 -136.4, MC4R antagonist 6.4, NR2E3 ag-2 -1.9, NR1D1 modulator -7.0 and MC4R ag barr -2.5.
CCCCCCNC(=O)N1C/C=C\C(c2ccc(OC)cc2)N(Cc2ccc(F)cc2)C(=O)C1 (centres undefined) was read as PG9 binder -0.6, NR2E3 ag-1 30.6, MC4R antagonist 7.7, NR2E3 ag-2 -2.4, NR1D1 modulator 3.0 and MC4R ag barr 0.2.
`CC(=O)Nc1ccc(NC(=O)c2csc([C@@H]3C[C@H](O)[C@@H](CO)O3)n2)cc1` gave PG9 binder 0.2, NR2E3 ag-1 -0.1, MC4R antagonist 2.7, NR1D1 modulator 7.5 and MC4R ag barr -1.0.
Screening C[C@H](CO)N1C[C@H](C)[C@@H](CN(C)Cc2ccncc2)Oc2c(NS(=O)(=O)c3ccc(Cl)cc3)cccc2C1=O returned PG9 binder -1.3, NR2E3 ag-1 -25.5, MC4R antagonist 5.7, NR1D1 modulator 7.3 and MC4R ag barr -2.3.
For O=S1(=O)CCOC[C@H](Cc2ccccc2)N1Cc1cccc(F)c1 the results were PG9 binder 1.0, NR2E3 ag-1 7.9, MC4R antagonist 1.7, NR2E3 ag-2 4.2, NR1D1 modulator -0.8 and MC4R ag barr -1.6.
Cc1cc(C)cc(OCC(=O)N/N=C/c2ccc([N+](=O)[O-])o2)c1 was read as PG9 binder -2.2, NR2E3 ag-1 -8.4, MC4R antagonist 9.4, NR2E3 ag-2 3.1, NR1D1 modulator 2.2 and MC4R ag barr -0.4.
For Cc1cccc(NC(=O)C2CC(=O)NC(Nc3nc4ccccc4s3)=N2)c1 (centres undefined) the results were PG9 binder 2.0, NR2E3 ag-2 -1.4 and NR1D1 modulator -7.5.
For O=C(CCn1nnc2ccccc21)Nc1nnc(-c2ccccc2F)s1 the results were PG9 binder 13.4*, NR2E3 ag-1 -21.3, MC4R antagonist -2.1, NR2E3 ag-2 -1.9, NR1D1 modulator 28.2*, MC4R ag barr -0.8, PG9 bind confirm 22.6*, PGV04 counter 38.4* and Rev-erbA confirm 16.8.
COc1ccccc1CNc1ncnc2cc(Cl)ccc12 was read as PG9 binder 89.7*, NR2E3 ag-1 9.2, MC4R antagonist 4.0, NR1D1 modulator 179.7*, MC4R ag barr -0.1, PG9 bind confirm 91.1*, PGV04 counter 92.9*, Rev-erbA confirm 137.2* and RORg counter inactive.
For CC(=O)Nc1ccc(S(=O)(=O)NCc2ccc(C)n2C)cc1 the results were PG9 binder -1.5, NR2E3 ag-1 1.9, MC4R antagonist 14.1, NR2E3 ag-2 -2.2, NR1D1 modulator -4.5 and MC4R ag barr -1.3.
`COc1cccc(CNC(=O)Cn2c(=O)c3cccn3c3ccccc32)c1` gave PG9 binder 19.1*, NR2E3 ag-1 -18.5, MC4R antagonist 5.0, NR2E3 ag-2 1.7, NR1D1 modulator 19.3*, MC4R ag barr 0.3, PG9 bind confirm 23.6*, PGV04 counter 44.4* and Rev-erbA confirm -4.2.
For Cc1nonc1NC(=O)CSc1nc2c(C)cccc2cc1C#N the results were PG9 binder 9.8*, NR2E3 ag-1 -22.1, MC4R antagonist 11.1, NR2E3 ag-2 -43.7, NR1D1 modulator 80.9*, MC4R ag barr 8.2, PG9 bind confirm 42.4*, PGV04 counter 66.0*, Rev-erbA confirm 72.6* and RORg counter >40.
Cc1sc2ncnc(N3CCC(C(=O)Nc4nnc(CC(C)C)s4)CC3)c2c1C was read as PG9 binder 14.3*, NR2E3 ag-1 -30.8, MC4R antagonist 13.0, NR2E3 ag-2 -4.5, NR1D1 modulator 17.0*, MC4R ag barr 0.8, PG9 bind confirm 41.8*, PGV04 counter 54.0* and Rev-erbA confirm 11.9.
`C/C(N)=C(/C#N)C(=O)CSc1nc2ccccc2c(=O)n1-c1ccc(C)c(Cl)c1` gave PG9 binder 44.6*, NR2E3 ag-1 -10.4, MC4R antagonist 5.5, NR2E3 ag-2 1.2, NR1D1 modulator 78.0*, MC4R ag barr 5.3, PG9 bind confirm 39.1*, PGV04 counter 56.3*, Rev-erbA confirm 31.2* and RORg counter inactive.
`Cc1ccc([C@H](C)NC(=O)C2=C(N)N(S(=O)(=O)c3ccc(C)cc3)C(C(=O)c3ccccc3)C2c2ccccc2Cl)cc1` (some centres undefined) gave NR1D1 modulator -2.1.
Fc1cccc2sc(Nc3nc4ccccc4s3)nc12 was read as PG9 binder 14.0*, NR2E3 ag-1 -84.6, MC4R antagonist 10.2, NR2E3 ag-2 -1.7, NR1D1 modulator 39.8*, MC4R ag barr 1.3, PG9 bind confirm 12.9*, PGV04 counter 28.8*, Rev-erbA confirm 35.3* and RORg counter >40.
